Assay outcomes from PubChem.
aDG glyco act = alpha-DG glycosylation activation; Pro5-aDG cells, alpha-DG glycosylation AlphaScreen (IIH6); 0% Pro5, 100% B10-LARGE cell signal; activation, % at 10 µM; 360,000 tested, 0.22% active; AID 624168;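 active = activation of at least 8% versus controls, or a plate z-score of at least 8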;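 also: Pro5 are CHO cells carrying HIG-tagged alpha-DG that lacks glycosylation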
PfG6PD inh = PfG6PD (Plasmodium falciparum) enzyme inhibition. inhibition, % at 20 µM. 350,000 tested, 0.78% active. PfGluPho enzyme, NADPH resazurin-diaphorase fluorescence;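 active = inhibition reaching at least a set limit at 20 µM in the primary screen, cut at about 59% in these data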;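 also: 0% = DMSO wells with substrate and 100% = DMSO wells lacking glucose-6-phosphate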
UCH37 DUB inh = human UCH37 deubiquitinating enzyme inhibition; purified proteasome/UCH37, Ub-AMC cleavage fluorescence; inhibition, % (test concentration not listed); 330,000 tested, 0.33% active; AID 588478;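 active = mean inhibition over replicate wells above about 20%, limit read from the data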;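 also: 0% = compound-free wells with enzyme and 100% = wells lacking proteasome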
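Material: Human UCH37 enzyme supplied as purified proteasome complex | Schedule: 30 min compound-proteasome preincubation then 25 min substrate reaction, room temperature | Detection: AMC fluorescence from Ub-AMC cleavage, excitation 355 nm, emission 460 nm | Benchmarks: Wells without proteasome as full block, compound-free enzyme plus substrate as uninhibited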
Beta2AR agonist = activates human beta-2 adrenergic receptor causing internalization; Am2.2-beta2AR cells, FAP receptor internalization, flow cytometry; 340,000 tested, 0.43% active; response, % (no concentration beside the values);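 active = response above a set limit, near 3 SD of response in nonfluorescent compounds, cut at about 42% in these data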
HKDC1 inhibitor = HKDC1 (human) hexokinase inhibition; Q2TB90; recombinant HKDC1, G6PDH/diaphorase resazurin coupled fluorescence; inhibition, % at 20 µM; 340,000 tested, 0.16% active;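 active = inhibition above about 35% when tested at 20 µM, limit read from the data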;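 also: plate controls were DMSO wells with enzyme for no effect and DMSO wells lacking enzyme for full effect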
Target sequence (Q2TB90 whole entry, looked up): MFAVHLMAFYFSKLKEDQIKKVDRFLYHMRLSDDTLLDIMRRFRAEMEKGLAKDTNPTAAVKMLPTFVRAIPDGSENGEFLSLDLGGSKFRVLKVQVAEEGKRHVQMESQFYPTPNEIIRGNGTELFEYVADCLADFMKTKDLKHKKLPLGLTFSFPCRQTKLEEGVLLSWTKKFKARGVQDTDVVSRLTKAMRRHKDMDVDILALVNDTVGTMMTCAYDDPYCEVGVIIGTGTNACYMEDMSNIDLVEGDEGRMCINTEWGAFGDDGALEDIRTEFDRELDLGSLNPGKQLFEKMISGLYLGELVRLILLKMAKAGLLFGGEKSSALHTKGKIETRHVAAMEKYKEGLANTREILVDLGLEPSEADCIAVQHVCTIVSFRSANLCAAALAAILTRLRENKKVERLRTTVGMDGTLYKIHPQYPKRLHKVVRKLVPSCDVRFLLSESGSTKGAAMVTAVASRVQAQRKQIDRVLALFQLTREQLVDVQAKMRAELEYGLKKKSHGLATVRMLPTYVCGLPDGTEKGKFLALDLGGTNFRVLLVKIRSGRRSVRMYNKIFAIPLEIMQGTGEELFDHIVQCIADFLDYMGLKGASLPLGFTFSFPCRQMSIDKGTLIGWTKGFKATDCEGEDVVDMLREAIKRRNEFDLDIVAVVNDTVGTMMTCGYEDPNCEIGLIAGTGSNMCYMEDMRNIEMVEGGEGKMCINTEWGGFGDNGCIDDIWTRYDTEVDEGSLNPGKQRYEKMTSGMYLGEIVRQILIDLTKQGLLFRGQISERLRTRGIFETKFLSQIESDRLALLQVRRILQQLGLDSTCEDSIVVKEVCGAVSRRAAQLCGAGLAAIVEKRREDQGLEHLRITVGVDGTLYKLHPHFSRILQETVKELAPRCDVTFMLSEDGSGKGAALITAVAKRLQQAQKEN
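Incubation: 90 min at room temperature in dark / Material: recombinant HKDC1 (HK5) hexokinase enzyme, produced in-house / Quantity: enzyme 5 µg/mL final / Compound: one dose of 20 µM, 1% DMSO / Reagent: glucose and ATP substrates / Buffer or medium: Tris pH 8.0 buffer with MgCl2, Tween-20, BSA, BME / Technique: resorufin fluorescence at 613 nm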
Cardio protect = modulators protecting cardiomyocytes from myocardial damage; H9c2 cardiomyocytes, H2O2 injury protection, ATPLite, 2 h; protection from H2O2 cell death, % at 20 µM; 360,000 tested, 0.63% active; AID 588492;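 active = compounds giving at least 50% protection of heart cells from peroxide-induced death in the single-dose screen, raw or plate-pattern-corrected value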;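 also: 0% = DMSO wells with peroxide and 100% = DMSO wells without peroxide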
* = called active by the depositor; i = inactive; x = no result given. Most compounds without a hit are left out; they make up all but 2.1% or so of the library.

SMILES | aDG glyco act | PfG6PD inh | UCH37 DUB inh | Beta2AR agonist | HKDC1 inhibitor | Cardio protect
CCOc1cc(CNc2ccc(O)cc2)ccc1OCc1ccc(Cl)cc1Cl | 0.4 | 88.1* | x | 2.0 | 18.9 | -14.4
COc1ccc(-c2csc(NC(=O)c3ccc(OCC(=O)N4CCOCC4)c(OC)c3)n2)cc1OC | -1.0 | 29.7 | 4.1 | 30.2 | -9.6 | 80.7*
CC[n+]1c(/C=C/N(C)c2ccccc2)oc2ccc(Cl)cc21 | -0.1 | 29.1 | 5.6 | -62.9 | -18.8 | -13.6
COc1ccc2nc(C)cc(SCC(=O)N/N=C/c3ccc(O)cc3O)c2c1 | 0.8 | -8.6 | x | 5.8 | -32.4 | 51.8*
NC(=O)CSc1nnc2sc3ccccc3n12 | -0.1 | -14.2 | 24.4* | -7.3 | 1.3 | -4.2
COC(=O)c1cn(CCOc2ccccc2)c2ccccc12 | 0.5 | 4.7 | 2.6 | 1.1 | 6.7 | -7.8
On1ccccc1=S | -0.3 | 75.4* | x | 16.3 | -1.5 | -34.0
CCCNC(=O)C(Cc1cccc(Cl)c1)NC(=O)c1ccc(C#N)cc1 (stereo not given) | 0.0 | 10.5 | 26.9* | 2.3 | -8.1 | 6.8
CCOC(=O)c1c2ccc(OCC(=O)N/N=C/c3ccc(C)cc3)cc2n2ccccc12 | -0.3 | 25.9 | x | -1.4 | 2.0 | 54.4*
Cc1cccc(NC(=O)c2cc(-c3ccco3)nc3ccccc23)n1 | -0.6 | 3.7 | -54.2 | -1.2 | 1.4 | 60.7*
Cn1c(=O)c2c(nc(SCCN3CCOCC3)n2Cc2ccc(Cl)cc2)n(C)c1=O | -0.4 | -3.0 | 2.7 | -8.4 | -3.7 | 64.1*
Cc1nn(-c2ccc([N+](=O)[O-])cc2)c2c1C(c1cccc(Br)c1)N1C(=N2)C(=O)Nc2ccccc21 (stereo not given) | -0.8 | -32.2 | 4.4 | -2.1 | 22.0 | 55.7*
Cc1nn(-c2ccccc2)c(C)c1C=NNS(=O)(=O)c1ccc(Cl)cc1 | x | x | 4.1 | x | x | x
O=C(C#Cc1ccccc1)c1ccco1 | -0.2 | 30.9 | x | 81.9* | 17.4 | -13.2
O=C(NN=Cc1ccc(OCC(=O)N2CCOCC2)cc1)c1ccccc1Cl | x | x | 5.7 | x | x | x
Cc1cccc(NC(c2ccc(C)s2)c2ccc3ccc(C)nc3c2O)n1 (stereo not given) | 1.0 | 31.2 | -0.7 | 29.6 | -9.4 | 90.7*
Cc1[nH]n(-c2ccccc2)c(=S)c1C=Nc1ccc([N+](=O)[O-])cc1 | 0.0 | 97.7* | 11.1 | -121.6 | -8.8 | 24.7
O=S(=O)(N1CCCCC1)N1CCN(CC(O)COc2ccc3cc(Br)ccc3c2)CC1 (stereo not given) | 5.0 | 0.9 | 0.7 | 4.2 | -9.4 | -8.7
CN(CCO)c1nc(N)c2c(N)nc3c(c2c1C#N)CC(=O)N3C1CCCC1 | x | x | -73.6 | x | x | x
CCN(CC)C(=O)C(=O)NN=Cc1cccc(Br)c1 | x | x | 3.1 | x | x | x
C=CCc1cccc(C=Nn2c(C)nnc2C)c1O | x | x | 4.2 | x | x | x
CC(=NNc1cccc(C(=O)O)c1)c1ccc2c(c1)Nc1ccccc1S2 | x | x | -5.3 | x | x | x
CC(=O)Oc1ccc(C(=O)OCC(=O)c2c(N)n(C)c(=O)n(C)c2=O)cc1OC(C)=O | 0.1 | -27.4 | 3.7 | -0.9 | -6.0 | 65.4*
O=C(NN=Cc1cn(-c2ccccc2)nc1-c1ccccc1)c1ccc2c(c1)OCO2 | x | x | 3.2 | x | x | x
O[C@@H]1[C@@H](O)C=C2CCN3Cc4cc5c(cc4[C@H]1C23)OCO5 (stereo not given in full) | -0.2 | -1.0 | 1.3 | 60.7* | -4.7 | 18.2
SMILES | aDG glyco act | PfG6PD inh | UCH37 DUB inh | Beta2AR agonist | HKDC1 inhibitor | Cardio protect
CCOC(=O)CC1C(=O)NCCN1c1nc2ccc(C)cn2c(=O)c1/C=C1\SC(=S)N(CC(C)C)C1=O (stereo not given) | -0.2 | 12.8 | 9.9 | i | -6.0 | 2.5
CC(=NNC(=O)c1cccc(S(=O)(=O)N2CCOCC2)c1)c1ccco1 | x | x | 6.7 | x | x | x
O=C(N/N=C/c1coc2ccccc2c1=O)c1cn(-c2ccccc2)nc1-c1ccccc1 | -0.1 | -8.4 | x | 56.9* | 20.2 | 3.5
CC(C)CCN(C(=O)CNC(=O)c1ccco1)C(C(=O)NC1CCCCC1)c1ccco1 (stereo not given) | -0.1 | -4.1 | 1.8 | -19.7 | -3.9 | 51.8*
CCCC(=O)NC(c1ccco1)c1cc([N+](=O)[O-])c2cccnc2c1O (stereo not given) | 0.2 | 12.0 | 13.8 | 9.6 | 4.3 | 55.0*
Cn1c(=O)cc(OCC(=O)NCCCN2CCN(c3cccc(Cl)c3)CC2)c2ccccc21 | 0.1 | 2.3 | 5.3 | -1.6 | -6.0 | 64.4*
Cn1cccc1/C=C1\SC(=S)N(Nc2ccccc2)C1=O | -0.1 | 12.0 | 4.3 | -2.4 | 5.4 | -3.6
Cc1ccc2ccc(C(Nc3ccccc3)c3ccccc3)c(O)c2n1 (stereo not given) | 0.5 | x | x | x | x | x
Cc1n[nH]c(=S)n(N=Cc2ccccn2)c1=O | x | x | 2.0 | x | x | x
CC1(CC(=O)NN=Cc2cc(Br)c(O)cc2O)OCCO1 | x | x | -0.9 | x | x | x
O=C(COc1ccccc1Cl)NNC(=O)Cn1[nH]c(=O)c2ccccc2c1=O | 0.0 | 10.0 | 1.6 | -0.2 | -0.5 | 92.4*
Cc1nn(-c2ccccc2)c(Cl)c1C(=O)NNC(=O)c1ccccc1O | 0.3 | -59.0 | -1.1 | 9.5 | -8.9 | 57.3*
Cc1ccc(S(=O)(=O)N2CCOCC2)cc1NC(=O)CSc1nnc2cc(C)c3ccccc3n12 | 0.1 | 9.5 | 2.6 | 5.6 | 20.1 | 16.3
O=C(NNc1nc2ccc(Cl)cc2s1)c1cc(-c2cccs2)nc2ccccc12 | -0.1 | -20.3 | x | 4.1 | -20.9 | 20.2
COCc1cc(C)nc(OCC(=O)N/N=C/c2ccc(O)cc2O)c1C#N | -0.4 | -35.2 | x | -1.9 | -33.6 | 52.0*
Cc1ccccc1N1CCN(S(=O)(=O)CC23CCC(CC2=O)C3(C)C)CC1 (stereo not given) | 0.0 | 3.6 | 0.8 | 6.8 | -5.3 | -4.8
CC12CN3CCN(CC(C3)C1=NN=Cc1cccc([N+](=O)[O-])c1)C2 | x | x | 1.9 | x | x | x
Cc1ccc(NC(=O)c2cc(-c3cccs3)nc3ccccc23)nc1 | -0.3 | -7.6 | -54.2 | 0.4 | 23.1 | 64.1*
CCN1/C(=C/C=C/c2oc3ccc4ccccc4c3[n+]2CC)Oc2ccc3ccccc3c21 | x | 60.4* | 2.0 | x | 50.8* | x
Cc1c(NC(=O)CN2CCN(c3ccccc3)CC2)c(=O)n(-c2ccccc2)n1C | -0.1 | -15.7 | -0.4 | 2.9 | 1.9 | -16.6
CN(C)C=NS(=O)(=O)c1cccn1-c1ncc(C(F)(F)F)cc1Cl | x | x | 2.5 | x | x | x
CC(=NNC(=O)Cc1ccccc1)c1ccc(Br)s1 | x | x | -0.4 | x | x | x
CS(=O)(=O)N(CC(=O)NC1CCCCC1)Cc1ccc(F)cc1 | 0.2 | 0.5 | 1.3 | -5.1 | -11.2 | -6.8
C=CCn1cnc2c(c1=O)c1nc3ccccc3nc1n2/N=C/c1cc(OC)c(OC)c(OC)c1 | -0.5 | -0.5 | x | 2.5 | 2.2 | 64.9*
COc1cccc(C(=O)ON=Cc2ccc(Sc3ccc(C)cc3)nc2)c1 | x | x | -9.1 | x | x | x
COc1ccccc1N(C(=O)CCl)c1cn(C(C)=O)c2ccccc12 | -0.3 | -12.7 | 4.7 | 29.1 | 7.5 | -6.1
O=S(=O)(N=C(c1ccc(Cl)cc1)N1CCOCC1)c1ccc(Cl)cc1 | x | x | 4.0 | x | x | x
